The record followed here is ChEMBL document CHEMBL4382238, “Synthesis of isatin based N1-alkylated 3-β-C-glycoconjugated-oxopropylidene oxindoles as potent antiplasmodial agents” (Eur J Med Chem, 2019).

The subject of data set [1] is Plasmodium falciparum. The experiment in a line: Antiplasmodial activity against chloroquine-resistant Plasmodium falciparum K1 asynchronous cultures infected in human erythrocytes after 72 hrs by SYBR green1 staining based fluorescence assay. In kind it is functional, organism-based. The settings on record: K1, 72 h. Put shortly:
(§1)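 Parasites kept in human erythrocytes at 5% hematocrit in RPMI-1640 (HEPES) with 0.5% AlbuMaxII, 0.2% glucose, bicarbonate, 15 µM hypoxanthine, 37 °C CO2. Two-fold serial dilutions spanning […]; asynchronous culture at 0.8-1% parasitaemia, 1% haematocrit; 72 h, 37 °C. Lytic buffer with SYBR Green (1x final), 2 h dark, RT; Ex 485/Em 535 nm. IC50 from DNA signal versus drug-free controls; at least duplicate determinations.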

Data set [2] can be described thus: Selectivity index, ratio of CC50 for African green monkey Vero cells to IC50 for chloroquine-sensitive Plasmodium falciparum 3D7 asynchronous cultures infected in human erythrocytes. The format is toxicity, cell-based. The note with it: read-out: Ratio CC50/IC50.
Data set [3] is described as follows: Cytotoxicity against African green monkey Vero cells measured after 72 hrs by resazurin assay. The settings on record: chlorocebus sabaeus. The format is cell-based. Put shortly:
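VERO monkey kidney cells grown in MEM with 15% FBS under 5% CO2 at 37 °C. Cells exposed to serial drug dilutions for three days. 10% resazurin then added as viability marker. Fluorescence read at excitation 530 ± 25 nm and emission 590 ± 25 nm to calculate median cytotoxic concentration (CC50). Values are the average of at least duplicate determinations.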

Data set [4] is described as follows: Selectivity index, ratio of CC50 for African green monkey Vero cells to IC50 for chloroquine-resistant Plasmodium falciparum K1 asynchronous cultures infected in human erythrocytes. The note with it: read-out: Ratio CC50/IC50. In kind it is toxicity, cell-based.
Data set [5] has as its system Plasmodium falciparum. The experiment in a line: Antiplasmodial activity against chloroquine-sensitive Plasmodium falciparum 3D7 asynchronous cultures infected in human erythrocytes after 72 hrs by SYBR green1 staining based fluorescence assay. In kind it is functional, organism-based. The settings on record: 3D7, 72 h. Put shortly: as §1

Turning to `CC(=O)OC[C@H]1O[C@@H](CC(=O)/C=C2\C(=O)N(CCc3ccccc3)c3ccc(Cl)cc32)[C@H](OC(C)=O)[C@@H](OC(C)=O)[C@@H]1OC(C)=O`, the IC50 – broadly, the concentration needed to halve the response being measured – with Plasmodium falciparum [1] turned out to be 940 nM; in the data set with Plasmodium falciparum [5], 110 nM. The selectivity ratio in data set [2] worked out at 845; in data set [4], 98.9. In addition, the CC50 (usually the concentration giving 50% cytotoxicity) at 72 h in data set [3] worked out at 93000 nM.
